The record followed here is ChEMBL document CHEMBL4680229, “Design, synthesis and bioactivity study of N-salicyloyl tryptamine derivatives as multifunctional agents for the treatment of neuroinflammation” (Eur J Med Chem, 2020).

Assay [1] relates to C6. As to the kind of experiment: Cytotoxicity against rat C6 cells assessed as reduction in cell viability after 24 hrs by MTT assay. The assay is classed as cell-based. The settings on record: C6, 24 h. In short, it runs like this: (§1)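 C6 or BV2 cells seeded at 1–5×10^5 per well; after 12 h exposed to 0, 6.25, 12.5, 25, 50 or 100 μM (final, DMSO <0.4%) for 24 h. MTT added for 4 h, dissolved in DMSO, read at 570 nm. IC50 as mean of three independent experiments run in triplicate.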
For orientation: Tetrazolium dyes change colour on reduction, which living cells bring about.

Assay [2] has as its system C6. Put plainly: Inhibition of LPS-induced NO production in rat C6 cells incubated for 24 hrs by Griess reagent based assay. The assay is classed as functional, cell-based. As to conditions: C6, 24 h. In short, it runs like this: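 C6 cells at 5×10^5 cells/mL, LPS 10 μg/mL plus compound at 2.5–40 μM final for 24 h. Nitrite measured with Griess reagent at 540 nm against a NaNO2 standard; IC50 from three repeats.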
A general note: Griess reagent forms a coloured azo dye with nitrite.

The test system of another assay is BV-2. Put plainly: Cytotoxicity against mouse BV-2 cells assessed as reduction in cell viability after 24 hrs by MTT assay. The assay is classed as cell-based. The settings on record: BV-2, 24 h. The method in brief: as §1
The target in assay [3] is Prostaglandin G/H synthase 2 (Homo sapiens) (UniProt P35354). As to the kind of experiment: Inhibition of human COX2 assessed as reduction in PGF2alpha formation using arachidonic acid as substrate incubated for 10 mins by ELISA. On the technique in general: ELISA stands for enzyme-linked immunosorbent assay.
Sequence of Prostaglandin G/H synthase 2 (Homo sapiens) (P35354 whole entry, looked up): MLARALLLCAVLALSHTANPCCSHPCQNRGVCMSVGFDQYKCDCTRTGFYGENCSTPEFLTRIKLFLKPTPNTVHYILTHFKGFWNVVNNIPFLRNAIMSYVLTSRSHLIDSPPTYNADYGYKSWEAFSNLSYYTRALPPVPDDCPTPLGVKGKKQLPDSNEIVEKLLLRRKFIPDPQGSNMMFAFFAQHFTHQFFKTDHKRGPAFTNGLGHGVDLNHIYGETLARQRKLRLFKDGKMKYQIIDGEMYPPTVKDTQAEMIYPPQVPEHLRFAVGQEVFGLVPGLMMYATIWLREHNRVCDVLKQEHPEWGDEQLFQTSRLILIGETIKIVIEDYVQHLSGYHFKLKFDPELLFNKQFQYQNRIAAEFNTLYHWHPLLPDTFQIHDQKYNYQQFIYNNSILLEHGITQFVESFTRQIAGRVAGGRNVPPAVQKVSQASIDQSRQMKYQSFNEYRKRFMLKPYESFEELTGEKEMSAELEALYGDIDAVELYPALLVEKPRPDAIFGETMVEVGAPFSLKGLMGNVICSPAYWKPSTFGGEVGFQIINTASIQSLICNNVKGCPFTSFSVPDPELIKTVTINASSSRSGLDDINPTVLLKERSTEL
The nature of assay [4]: Inhibition of LPS-induced NO production in mouse BV-2 cells incubated for 24 hrs by Griess reagent based assay. The assay is classed as functional, cell-based. The settings on record: BV-2, 24 h. In short, it runs like this: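 BV2 cells at 5×10^5 cells/mL, LPS 1 μg/mL plus compound at 2.5–40 μM final for 24 h. Supernatant nitrite measured with Griess reagent for 15 min at room temperature in the dark, 540 nm, against a NaNO2 standard curve; IC50 from three repeats.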

Assay [5] addresses Prostaglandin G/H synthase 1 (Homo sapiens) (UniProt P23219). As to the kind of experiment: Inhibition of human COX1 assessed as reduction in PGF2alpha formation using arachidonic acid as substrate incubated for 10 mins by ELISA.
The species entered for a further assay is Homo sapiens. Put plainly: Selectivity index, ratio of IC50 for inhibition of human COX1 to IC50 for inhibition of human COX2.
Assay [6] is described as follows: Antioxidant activity assessed as DPPH radical scavenging activity incubated for 30 mins. The assay is classed as functional. The method in brief: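 Compound in ethanol at 2.5–40 μM final, mixed 1:1 with 700 μmol/L ethanolic DPPH; 30 min in the dark at room temperature, absorbance at 515 nm. Serotonin used as standard; EC50 from three independent experiments.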

The term IC50 denotes the point on the concentration scale where inhibition reaches its midpoint. On to `Cc1ccc2[nH]cc(CCNC(=O)c3ccccc3O)c2c1`, for which the IC50 is above 100 µM in the assay on C6 [1]; above 40 µM with C6 [2]; above 100 µM in the assay on BV-2; above 40 µM in assay [3]; above 40 µM in assay [4]; above 40 µM in assay [5].
Regarding `CN(C)c1ccccc1C(=O)NCCc1c[nH]c2ccccc12`, the 50% inhibitory concentration (IC50) with C6 [1] was above 100 µM; with C6 [2], above 40 µM; in the assay with BV-2, above 100 µM; in assay [3], above 40 µM; in assay [4], 22.9 µM.
Regarding `O=C(NCCc1c[nH]c2ccc(Cl)cc12)c1ccccc1Nc1ccccc1`, the IC50 in the assay with C6 [1] turned out to be 79.3 µM; in the assay with BV-2, 62.4 µM; in assay [3], 0.58 µM; in assay [5], 1.34 µM. Also, the Ratio IC50 in the assay filed under Homo sapiens amounted to 2.31.
As for `O=C(NCCc1c[nH]c2ccccc12)c1ccc(O)cc1O`, the IC50 in the assay on C6 [1] was above 100 µM; in the assay on C6 [2] it was above 40 µM; in the assay on BV-2 it was above 100 µM; in assay [3], 25 µM; in assay [4], above 40 µM; in assay [5] it was above 40 µM.
Take `Cc1ccc2[nH]cc(CCNC(=O)c3ccccc3Nc3ccccc3)c2c1`: the IC50 with C6 [1] was found to be 87.9 µM; with BV-2 it was 64.6 µM; in assay [3], 1.47 µM; in assay [5], 27 µM. The Ratio IC50 in the assay filed under Homo sapiens came to 18.4.
As to `COc1ccc2[nH]cc(CCNC(=O)c3ccccc3Nc3cccc(Cl)c3C)c2c1`, the figures for the IC50 (in the assay on C6 [1]; in the assay with BV-2; in assay [3]) were 62.4 µM, above 100 µM and above 40 µM, respectively.
Take `O=C(NCCc1c[nH]c2ccccc12)c1ccccc1O`: the 50% inhibitory concentration (IC50) with C6 [1] is above 100 µM; with C6 [2], above 40 µM; in the assay with BV-2, above 100 µM; in assay [3], above 40 µM; in assay [4], 26.4 µM.
`O=C(NCCc1c[nH]c2ccc(O)cc12)c1ccccc1O`: the half-inhibitory concentration (IC50) with C6 [1] was above 100 µM; in the assay with C6 [2] it was above 40 µM; in the assay on BV-2, above 100 µM; in assay [3], 0.8 µM; in assay [4], above 40 µM; in assay [5], 1.74 µM. Moreover, in the assay listed under Homo sapiens, the Ratio IC50 was found to be 2.18.
Turning to `CN(C)c1ccccc1C(=O)NCCc1c[nH]c2ccc(O)cc12`, the IC50 in the assay on C6 [1] was above 100 µM; in the assay on C6 [2], above 40 µM; with BV-2, above 100 µM; in assay [3], 0.57 µM; in assay [4], above 40 µM.
Take `CNc1ccccc1C(=O)NCCc1c[nH]c2ccccc12`: the IC50 in the assay with C6 [1] was above 100 µM; in the assay with C6 [2], above 40 µM; with BV-2 it was above 100 µM; in assay [3], above 40 µM; in assay [4] it was above 40 µM; in assay [5] it was above 40 µM.
As for `O=C(NCCc1c[nH]c2ccccc12)c1ccc(F)cc1O`, the concentration for half-maximal inhibition (IC50) with C6 [1] was above 100 µM; in the assay on C6 [2] it was above 40 µM; with BV-2 it was above 100 µM; in assay [3] it was above 40 µM; in assay [4], above 40 µM; in assay [5], above 40 µM.
As for `Cc1ccc2[nH]cc(CCNC(=O)c3ccccc3Nc3cccc(Cl)c3C)c2c1`, the results for the IC50 (with C6 [1]; in the assay on BV-2; in assay [3]) were 66.1 µM, 73.7 µM and 9.72 µM, respectively.
For the molecule `O=C(NCCc1c[nH]c2ccccc12)c1cc(Cl)ccc1O`, the IC50 in the assay on C6 [1] was above 100 µM; with C6 [2] it was above 40 µM; with BV-2, above 100 µM; in assay [3], 10.4 µM; in assay [4] it was above 40 µM; in assay [5], above 40 µM.
Usually EC50 stands for the midpoint of the concentration-response curve. On to `NCCc1c[nH]c2ccc(O)cc12` [SEROTONIN], for which, in assay [6], the concentration giving a half-maximal response (EC50) was 0.63 µM.
On to `Cc1c(Cl)cccc1Nc1ccccc1C(=O)NCCc1c[nH]c2ccccc12`, for which the IC50 in the assay with C6 [1] was found to be 71.1 µM; with BV-2, 54.6 µM; in assay [3], 14.5 µM.
In the same order, the values of `Cc1cccc(Nc2ccccc2C(=O)NCCc2c[nH]c3ccccc23)c1C` are 95.2 µM, 55.1 µM and 2.31 µM.
In the same order, the values of `CN(c1ccccc1)c1ccccc1C(=O)NCCc1c[nH]c2ccccc12` are 28.5 µM, 7.98 µM and above 40 µM.
With `COc1ccc2[nH]cc(CCNC(=O)c3ccccc3Nc3ccccc3)c2c1`, the IC50 with C6 [1] is 89.3 µM; in the assay on C6 [2], 7.61 µM; in the assay on BV-2 it was above 100 µM; in assay [3] it was 2.76 µM; in assay [4], 19.9 µM; in assay [5], 38.6 µM. For the same molecule, the Ratio IC50 in the assay listed under Homo sapiens is 14.
On to `Cc1ccc(O)c(C(=O)NCCc2c[nH]c3ccccc23)c1`, for which the IC50 was above 100 µM with C6 [1]; above 40 µM in the assay with C6 [2]; above 100 µM in the assay with BV-2; above 40 µM in assay [3]; above 40 µM in assay [4]; above 40 µM in assay [5].
Take `Cc1cccc(Nc2ccccc2C(=O)NCCc2c[nH]c3ccc(O)cc23)c1C`: the results for the IC50 (in the assay on C6 [1]; with BV-2; in assay [3]) were 80.5 µM, 56.4 µM and 1.4 µM, respectively.
`O=C(NCCc1c[nH]c2ccccc12)c1cc2ccccc2cc1O`: the concentration for half-maximal inhibition (IC50) was above 100 µM in the assay on C6 [1]; 13.2 µM in the assay with C6 [2]; above 100 µM with BV-2; 2.18 µM in assay [3]; 59 µM in assay [4]; 39.2 µM in assay [5]. Besides, in the assay filed under Homo sapiens, the Ratio IC50 was 18.
